# Yeast lifespan up: compounds extending yeast replicative lifespan, primary screen, S. cerevisiae, OD615; S. cerevisiae growth with nicotinamide; deaD strain in restrictive glucose medium; AID 775, 2007; hit rate 0.68% among 130,000; inhibition of the nicotinamide effect, % at 10 µM;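 active means inhibition above a set limit, placed 3 SD over the median of all compounds, cut at about 26% in these data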;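 further: 0% = nicotinamide-treated wells and 100% = cells grown without nicotinamide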
#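 Measured by: optical density (absorbance) at 615 nm; System: modified budding yeast, DeaD strain; Medium: restrictive CSMM-D dextrose medium; Timing: 4 h preincubation then 48 h treatment at 30 °C.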
# RAM network inh: inhibitors of the yeast RAM network, primary screen, dse1pr::URA3 reporter, 5-FOA selection | hit rate 1.8% among 190,000 | S. cerevisiae dse1pr::URA3 reporter, 5-FOA growth OD615, 2 d; analog-sensitive cbk1-as2 kinase mutant strain | inhibition, % at 50 µM;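 active means inhibition above a set limit, 3 SD over mean compound inhibition, cut at about 8.4% in these data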;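 further: 0% = DMSO-only wells with no growth and 100% = 10 µM 1-NA-PP1 full growth; inhibition rescues growth on 5-FOA so higher OD means more RAM inhibition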
# Yeast growth inh: growth inhibitors of yeast BB579 in restrictive medium, primary screen, yeast lifespan-shortening project, S. cerevisiae; OD615, 48 h; inhibition, % at 10 µM; hit rate 0.51% among 140,000; AID 804, 2007;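 active means inhibition above a set limit, 3 SD over the mean compound inhibition, cut at about 44% in these data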
#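 Test system: Saccharomyces cerevisiae DeaD strain BB579, replicative lifespan model yeast | Buffer or medium: Restrictive CSMM-D medium | Doses: One dose, 10 µM compound with 0.25% DMSO | Incubation: 48 h exposure, 30 °C | Detection: Culture absorbance at 615 nm | Control set: Amphotericin B at 10 µg/mL as positive control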
# TNAP inh no acc: human TNAP enzyme inhibitors, primary screen, biochemical, luminescent, no phosphate acceptor, uHTS. inhibition, % at 20 µM. hit rate 0.26% among 200,000. purified TNAP, CDP-star luminescence, 30 min;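 active means tissue-nonspecific alkaline phosphatase inhibition above about 50% at 20 µM in the single-dose screen, limit read from the data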;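 further: 0% = DMSO negative control and 100% = EDTA positive control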
# Target sequence (P05186 whole entry, looked up): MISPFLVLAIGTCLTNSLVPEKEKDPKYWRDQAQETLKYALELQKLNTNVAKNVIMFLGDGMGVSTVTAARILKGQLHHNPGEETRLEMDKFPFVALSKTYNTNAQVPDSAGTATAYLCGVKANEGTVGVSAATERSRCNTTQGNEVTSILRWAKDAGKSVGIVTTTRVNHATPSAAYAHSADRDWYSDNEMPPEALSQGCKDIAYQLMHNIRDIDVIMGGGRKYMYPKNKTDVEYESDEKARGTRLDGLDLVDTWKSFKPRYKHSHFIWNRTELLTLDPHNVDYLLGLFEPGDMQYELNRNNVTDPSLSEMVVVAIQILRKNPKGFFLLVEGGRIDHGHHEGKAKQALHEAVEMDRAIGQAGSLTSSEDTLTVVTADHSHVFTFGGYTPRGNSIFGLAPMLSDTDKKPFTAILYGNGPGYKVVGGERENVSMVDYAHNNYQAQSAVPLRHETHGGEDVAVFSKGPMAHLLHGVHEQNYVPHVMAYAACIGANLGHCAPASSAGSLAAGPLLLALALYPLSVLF
# TNAP inh hi DEA: human TNAP enzyme inhibitors, primary screen, biochemical, luminescent, high phosphate acceptor level, uHTS; inhibition, % at 20 µM; hit rate 0.03% among 200,000; Alkaline phosphatase, tissue-nonspecific isozyme (Homo sapiens), P05186; purified TNAP, CDP-star luminescence, 1 M DEA;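 active means over 50% inhibition of tissue-nonspecific alkaline phosphatase at 20 µM in the single-dose screen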;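 further: plate controls were DMSO wells for no effect and EDTA-quenched wells as full inhibition for full effect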
# TNAP act hi DEA: TNAP activators at high phosphate acceptor level, primary screen, biochemical, luminescence, uHTS | activation factor at 20 µM | purified TNAP, CDP-star luminescence, 1 M DEA, 30 min; hits give high values; 0 = EDTA background, 1 = DMSO-only activity | 200,000 tested, under 10 active;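 active means activation factor at least 2 at 20 µM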
#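 system = human TNAP | amount = enzyme diluted 1/800 final | reagent = 100 µM CDP-star substrate | signal = luminescent substrate turnover signal | dosing = one dose, 20 µM | benchmarks = EDTA negative control, DMSO positive control | measure = activation factor | timing = 30 min reaction, room temperature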
# RAM 5-FOA: 5-FOA growth of efflux-deficient control yeast, dose response, counter-screen for RAM network inhibitor project, S. cerevisiae, OD615; shares compounds with RAM network inh; S. cerevisiae efflux-deficient reporter strain, 5-FOA growth OD615, 2 days; max inhibition, %; 1,200 tested, under 10 active; AID 1305, 2008; call rule not given here;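 further: plate controls were vehicle for no effect and reference inhibitor for full effect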
# * marks the source's active call; other numbers are inactive results; · = no result given. Most compounds without a hit are left out; they make up all but 2.8% or so of the library.
SMILES,Yeast lifespan up,RAM network inh,Yeast growth inh,TNAP inh no acc,TNAP inh hi DEA,TNAP act hi DEA,RAM 5-FOA
C=CCSc1nc(-c2ccc(OC)cc2)c(C#N)c(=O)n1CC=C,·,12*,·,-6,-6,1.1,2
N#Cc1cc(-c2ccc(Cl)cc2)cnc1Sc1ccc(F)cc1,-2,12*,-53,-3,1,1,2
COc1cccc(CNc2ccc3c(c2)CCC3)c1,-7,0,-12,-19,1,1,·
C=CCN(CC=C)CC(O)CN(c1cc([N+](=O)[O-])ccc1OC)S(=O)(=O)c1ccccc1 (stereo unspecified),-2,1,-26,-11,3,1,·
CCC(C)NS(=O)(=O)c1ccc(S(=O)(=O)N(CCc2ccc(OC)c(OC)c2)Cc2cccs2)cc1 (stereo unspecified),2,15*,-20,-36,-1,1,2
CCOc1ccccc1C(=O)Nc1nn[nH]n1,·,1,·,-10,-2,1,·
CCCCSc1nc(SCC(=O)NCc2ccco2)c2c3c(sc2n1)COC(C)(CC)C3 (stereo unspecified),-7,14*,-15,-9,-4,1,7
COc1ccc(Oc2ccc(/C=C/C(=O)c3cccc(OC)c3)cc2[N+](=O)[O-])cc1,2,11*,-42,-8,-1,1,5
COc1ccccc1-c1nc(C#N)c(N2CCC(Cc3ccccc3)CC2)o1,-9,13*,-48,5,-3,1,5
COc1ccc(CNc2oc(Cc3cccc4ccccc34)nc2C#N)cc1,-1,13*,-26,-15,-7,1.1,3
O=C(CC1SC(=Nc2ccc(OC(F)F)cc2)N(CCC2=CCCCC2)C1=O)Nc1ccccc1F (stereo unspecified),1,11*,-13,0,-2,1,2
COc1ccc(C(=O)c2ccc([N+](=O)[O-])cc2Cl)cc1,·,0,·,-5,1,1,·
COc1ccc2sc3ccccc3c(=O)c2c1,-27,4,22,-2,2,1,·
CCOC(=O)c1sc(NC(=O)CCCn2nc([N+](=O)[O-])c(Cl)c2C)c(C(=O)OCC)c1C,-5,6,-40,-11,-2,1,·
O=C(NCc1ccccc1)C1=C[C@@H](C2CC2)C[C@@H](OCc2ccc(CO)cc2)O1,·,0,·,-6,-5,1,·
CCCc1ccc(/C=C2\C(=O)c3ccccc3C(O)=C2C(=O)OCC)cc1,10,12*,-43,4,-5,1.1,4
O=C(COC(=O)C1=COCCO1)Nc1ccc(OC(F)F)cc1,·,0,·,-11,-1,1,·
O=C(CCc1ccccc1)N1CCN(c2ccc(F)cc2)CC1,·,-2,·,-7,-5,1.1,·
CCOC(=O)c1c(-c2ccc(C)o2)csc1NC(=O)CSc1nncs1,-20,12*,-63,-14,-7,1.1,1
Cc1ccc(OCCn2cc(/C=C(\C#N)C(=O)NCC3CCCO3)c3ccccc32)cc1C (stereo unspecified),-1,12*,-21,-20,3,1,6
CCc1ccc(C(=O)COC(=O)C(Cc2ccccc2)NC(=O)c2ccc(Cl)cc2)cc1 (stereo unspecified),-18,17*,-59,-3,2,1,3
COc1ccc(OC)c(/C=C/C(=O)c2ccc(Cl)cc2)c1,-18,13*,-13,-7,-1,1,5
CCOC(=O)c1c(C)[nH]c(C)c1C(=O)COC(=O)/C=C/c1ccc(Cl)cc1,-3,12*,-27,4,-1,1,1
COC(=O)N/N=C/c1cccc(OCCSc2ccc(Cl)cc2)c1,7,3,-16,-7,-1,1,·
CC(=O)Nc1ccc(S(=O)(=O)Nc2ncccn2)cc1,-5,1,-7,-13,-5,1.1,·
SMILES,Yeast lifespan up,RAM network inh,Yeast growth inh,TNAP inh no acc,TNAP inh hi DEA,TNAP act hi DEA,RAM 5-FOA
C=CCOc1c(Br)cc(CNc2ccc(NC(=O)C(C)C)c(OC)c2)cc1OCC,7,12*,-71,-5,3,1,2
c1ccc(-c2nc(-c3cccnc3)n[nH]2)cc1,-7,1,-43,20,-1,1,·
COc1cc(CNn2c(C)n[nH]c2=S)cc(Cl)c1OCc1ccc(F)cc1,5,12*,-46,32,4,1,1
O=C(COC(=O)CNC(=O)c1ccco1)NCc1ccc(F)cc1,·,1,·,9,-4,1,·
Cc1ccccc1N/C(SCc1ccc(Cl)cc1)=C(/C#N)C(=O)NCc1ccco1,4,15*,-29,-4,-2,1,6
COc1ccc(/C=C/C(=O)c2c(O)c(OC)c3occc3c2OC)cc1,·,12*,·,2,-2,1,3
Cc1nn(-c2ccccc2)c(N)c1N=Nc1ccccc1,-7,0,6,7,4,1,·
CCC(C)n1c(SCC(=O)Nc2ccccc2C(F)(F)F)nc2ccsc2c1=O (stereo unspecified),-3,4,-17,-9,-4,1,·
COc1ccc(/C=N/NC(=O)c2c(C)nnn2-c2nonc2N)cc1OC,·,1,·,-20,-2,1,·
Cc1ccc(-c2cc(C(F)F)nc(N3CCC(C)CC3)n2)cc1,-16,12*,-4,-10,1,1,5
CCC(Oc1ccc2c(=O)c(-c3ccccc3OC)coc2c1)C(=O)OCc1ccccc1 (stereo unspecified),4,22*,-29,-4,3,1,2
Cc1ccc2nc(N3C(=O)C(O)=C(C(=O)c4cc5ccccc5o4)C3c3cccs3)sc2c1 (stereo unspecified),-5,1,-76,9,4,1,·
CCCC(c1nnnn1Cc1ccco1)N1CCN(c2cc(Cl)ccc2C)CC1 (stereo unspecified),0,21*,-65,-2,-2,1,2
O=C(CSc1ccccn1)NC1CCCC1,·,1,·,-7,-2,1,·
